Data on 34 compounds can be found in PubChem BioAssay AID743256 (The Scripps Research Institute Molecular Screening Center, 2014).

What is called inhibition is the drop in the measured response relative to a control, in per cent.

Hit rate of the full screen: of about 2,900 compounds, about 1,300 (45%) were called active. The set was probably picked from earlier hits. The list is a sample of the results. Values without a mark were called inactive.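 How the source made its calls: active means mean inhibition over the triplicate runs exceeds the activity threshold set in the earlier primary screen (cut at about 20% in these data); inactive means the rest.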

This experiment deals with Disintegrin and metalloproteinase domain-containing protein 10 (Homo sapiens) (UniProt O14672). Nature of the experiment: ADAM10 inhibitors, counter-screen for ADAM17 exosite inhibitor project, biochemical, FRET, human ADAM10 (AID 743256).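 Further: 0% = DMSO wells and 100% = marimastat wells.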 The settings on record: recombinant ADAM10, EDANS/DABCYL FRET peptide cleavage, 3 h; at 6.95 µM; stronger effect = higher value. The method in brief: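 Test system: ADAM10 / Amount: enzyme 2X stock at 20 nM / Medium: HEPES 50 mM, 0.01% Brij, pH 7.5 / Also added: DM2 FRET peptide substrate / Dosing: one dose / Timing: 30 min plus 3 h, 25 °C / Technique: FRET fluorescence readout / Measure: percent inhibition scaled between DMSO and marimastat control wells / Benchmarks: marimastat and DMSO wells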
Disintegrin and metalloproteinase domain-containing protein 10 (Homo sapiens), sequence (O14672 214-748 limits assumed): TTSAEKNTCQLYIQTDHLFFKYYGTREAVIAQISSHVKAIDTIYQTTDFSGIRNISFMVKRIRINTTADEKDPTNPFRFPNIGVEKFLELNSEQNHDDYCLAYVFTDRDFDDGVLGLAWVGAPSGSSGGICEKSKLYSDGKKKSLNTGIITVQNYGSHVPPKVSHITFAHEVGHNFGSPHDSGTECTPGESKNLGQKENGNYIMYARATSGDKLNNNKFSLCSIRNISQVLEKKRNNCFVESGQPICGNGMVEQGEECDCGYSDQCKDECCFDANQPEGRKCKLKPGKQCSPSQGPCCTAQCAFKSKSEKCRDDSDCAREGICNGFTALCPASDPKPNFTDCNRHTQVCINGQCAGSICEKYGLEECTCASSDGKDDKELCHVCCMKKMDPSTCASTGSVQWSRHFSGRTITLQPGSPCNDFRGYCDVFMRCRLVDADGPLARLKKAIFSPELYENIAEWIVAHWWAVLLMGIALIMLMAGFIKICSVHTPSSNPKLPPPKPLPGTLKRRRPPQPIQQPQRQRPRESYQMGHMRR
On the technique in general: Counterscreens check selectivity or assay interference.
For `CCOc1ccc(-n2c(SCC(=O)Nc3cc(C)c(NC(=O)c4ccccc4)cc3OC)nnc2-c2cccs2)cc1`, the inhibition was 8.96%.

Turning to `COC(=O)N(C)C[C@@H]1OCc2cnnn2CCCC(=O)N([C@@H](C)CO)C[C@@H]1C`, the inhibition was -8.98%.

Regarding `N#C/C(=C/c1ccc(N2CCCCC2)o1)C(=O)NCCc1c[nH]c2ccccc12`, the inhibition is 23.4% (active).

Regarding `COc1cc(C2CC(=O)N3CN(Cc4ccccc4)CSC3=C2C#N)ccc1OCc1ccccc1` (centres undefined), the inhibition was 26.5% (active).

Consider `O=C(COc1ccc(Cl)cc1)N1CCN(c2cccc(C(F)(F)F)c2)CC1`, for which the inhibition was 18.6%.

Regarding `CC(C)(C)OC(=O)N1CCC(NC(=O)c2[nH]cnc2C(=O)N[C@@H](Cc2ccccc2)C(=O)OCc2ccccc2)CC1`, the inhibition is 35.8% (active).

For the compound `O=C(CC1SC(=Nc2ccccc2)N(Cc2ccccn2)C1=O)Nc1cccc(Cl)c1` (centres undefined), the inhibition is 35% (active).

In the case of `COc1ccc(C(=O)C2CCCN(S(=O)(=O)c3cccc(C)c3)C2)c(C)c1` (centres undefined), the inhibition is 11.7%.

`O=C(Nn1c(SCc2ccc([N+](=O)[O-])cc2)nc2ccccc2c1=O)c1ccc(F)cc1`: the inhibition was 30.6% (active).

In the case of `CCOC(=O)c1c(Cc2ccc(Cl)cc2)c[nH]c1C`, the inhibition was 19.5%.

`Cc1ccc(OCc2nnc(SC/C=C/c3ccccc3)n2Cc2ccco2)cc1`: the inhibition is 18.7%.

With `CCOc1ccccc1C1CC(c2cccc(NS(C)(=O)=O)c2)=NN1C(=O)c1ccccc1` (centres undefined), the inhibition is -1.35%.

As for `COC(C(=O)Nc1ccc(S(=O)(=O)Nc2ccc(C)c(C)c2)cc1)c1ccccc1` (centres undefined), the inhibition is 29.4% (active).

As for `Cn1nc(C(F)(F)F)c2cc(NC(=O)OCC(C)(C)C)sc21`, the inhibition is 13%.

With `C#CCN(C[C@H]1[C@H](OC(=O)NC2CCCC2)[C@H](OC(=O)NC2CCCC2)C[C@H]2C(=O)N(c3ccccc3)C(=O)[C@@H]12)S(=O)(=O)c1ccc(C)cc1`, the inhibition was 19.1%.

On to `CC1(C)C=Cc2c(ccc3c2OC[C@@H](c2ccc(O)cc2O)C3)O1`, for which the inhibition is 24.2% (active).

As for `CC(C)N(C(=O)[C@H]1C[C@H](CC(=O)NC(C)(C)C)C(=O)N2CCc3c([nH]c4ccc(Cl)cc34)[C@]12C)C(C)C`, the inhibition was 15.5%.

As for `O=C1NC(=O)C(c2ccc(Cl)cc2)N1` (centres undefined), the inhibition is 6.62%.

Consider `NNC(=O)C1CCCn2c1nc1sc3c(c1c2=O)CCCC3` (centres undefined), for which the inhibition was -9.79%.

For the compound `CC(C)Oc1cc(F)ccc1-c1cc(C(=O)Nc2cccc(Cl)c2)[nH]n1`, the inhibition is 25.8% (active).

For `COCCNC(=O)C(c1ccc(C)o1)N(Cc1ccccc1)C(=O)Cn1nnc2ccccc21` (centres undefined), the inhibition was -7.67%.

With `COc1ccc(S(=O)(=O)N2CCN(C(C)C(=O)Nc3ccc(C(C)C)cc3)CC2)cc1` (centres undefined), the inhibition is 20.5% (active).

As to `CCCn1nc(C(=O)NNC(=O)CSCC(=O)Nc2cc(C)on2)c2ccccc2c1=O`, the inhibition was -0.39%.

As for `Cc1ccc(Cn2nnc3c(=O)[nH]c(C4CCN(S(=O)(=O)/C=C/c5ccccc5)CC4)nc32)cc1`, the inhibition was 41.6% (active).

For the compound `CN(C)S(=O)(=O)c1cccc(NC(=O)COC(=O)C2(c3ccccc3F)CCCC2)c1`, the inhibition is 28% (active).

For the compound `Cc1ccc(C)c(NC(=S)NNC(=S)Nc2ccc(C(C)C)cc2)c1`, the inhibition is 32.5% (active).

As to `Cc1cc(C)cc(NS(=O)(=O)c2ccc(Oc3ncc(C(F)(F)F)cc3Cl)cc2)c1`, the inhibition is 39% (active).

On to `CCOC(=O)c1cccc(NC(=O)CN(C)S(=O)(=O)c2ccc(-c3cocn3)s2)c1`, for which the inhibition is 4.04%.

Take `O=C1/C(=C\c2ccsc2)NC(=S)N1c1ccccc1`: the inhibition is 10.1%.

In the case of `CC1(Cc2cccc(C#N)c2)C(=O)Nc2ccc(-c3cccc(C(F)(F)F)c3)cc21` (centres undefined), the inhibition was 36.6% (active).

For the compound `CCOc1ccc(OCC)c(-c2c(=O)n(OCc3ccc(Cl)cc3)c3ccccc3[n+]2[O-])c1`, the inhibition was -2.21%.

Regarding `Cc1sc2nc(SCC(=O)c3ccc(O)c(O)c3)n(Cc3ccco3)c(=O)c2c1C`, the inhibition was 16.8%.

In the case of `C=CCC[C@@H](Cc1ccc(F)cc1)C(=O)OC[C@H](Cc1c[nH]c2ccccc12)NC(=O)[C@@H](CC=C)CC(=O)N(CCO)Cc1ccccc1`, the inhibition was 35.2% (active).

For the compound `COc1ccc(-c2ccc(CN3C(CC(C)C)C(=O)N(Cc4cn(CC5CCCCC5)nn4)CCS3(=O)=O)cc2)cc1` (centres undefined), the inhibition was 26.9% (active).
